Dyrk1A ADPGlo: inhibitors of rat Dyrk1A kinase; Q63470; ADP-Glo luminescence, NFATc1 peptide; inhibition, % at 12.5 µM; 0.43% of 310,000 active; AID 504441; in the data active = inhibition above about 50%
GSK3 alpha inh: inhibitors of human GSK-3 alpha kinase; P49840; ADP-Glo luminescence, 60 min; inhibition, % at 10 µM; 0.1% of 320,000 active; AID 2650;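 active = more than half of replicates show inhibition above 20%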;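 note: GST-tagged GSK-3 alpha with peptide substrate and 25 µM ATP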
Target sequence (P49840 whole entry, looked up): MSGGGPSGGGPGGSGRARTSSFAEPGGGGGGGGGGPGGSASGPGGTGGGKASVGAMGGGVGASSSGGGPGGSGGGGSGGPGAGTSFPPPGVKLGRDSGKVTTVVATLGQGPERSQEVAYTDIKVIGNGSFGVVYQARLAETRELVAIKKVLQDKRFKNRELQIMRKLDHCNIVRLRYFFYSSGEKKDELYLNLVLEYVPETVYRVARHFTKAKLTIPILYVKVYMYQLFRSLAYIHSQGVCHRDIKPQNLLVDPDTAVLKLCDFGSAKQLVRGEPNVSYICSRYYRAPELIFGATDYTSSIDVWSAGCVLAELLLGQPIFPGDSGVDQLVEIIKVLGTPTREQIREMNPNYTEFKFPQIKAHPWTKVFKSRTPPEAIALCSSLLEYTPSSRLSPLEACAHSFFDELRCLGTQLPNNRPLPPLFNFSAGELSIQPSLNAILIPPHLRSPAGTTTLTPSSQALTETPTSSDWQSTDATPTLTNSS
GSK3beta inhib: inhibitors of human GSK3beta kinase; 0.038% of 300,000 active; activity score (negative = inhibition), % at 10 µM; GST-GSK3beta kinase, ADP-Glo luminescence, 60 min; active compounds read low; P49841;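 active = more than half of replicate wells score below -50%, meaning over 50% inhibition versus plate controls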
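test system = GST-tagged human GSK3beta kinase, cell-free | reagent = 25 µM ATP with peptide substrate | dosing = one dose of 10 µM per compound | schedule = 60 min reaction, RT | detection = luminescent ADP-Glo measurement of ADP formed | control set = DMSO neutral wells and GW8510 at 20 µM as positive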
STK33 kinase inh: blocks human STK33 kinase activity; 0.073% of 320,000 active; purified STK33, MBP phosphorylation, ADP-Glo luminescence; inhibition, % at 10 µM; Q9BYT3;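 active = inhibition at or above 25%, using the most active replicate where run in duplicate; inactive = inhibition below 25%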
CDK5 p35 inh: CDK5/p35 (human) kinase inhibition; Recombinant CDK5/p35, ADP-Glo luminescence, 60 min; inhibition, % at 10 µM; 0.01% of 330,000 active; AID 488839;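 active = highest replicate inhibition of at least 50% and at least 75% of replicates reaching 50%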
ADP-Glo artifact: interferes with ADP-Glo luciferase readout without Dyrk1A; shares compounds with Dyrk1A ADPGlo; ADP-Glo luciferase artifact assay, no Dyrk1A, luminescence; AC50, µM (doses to about 12 µM); 1,300 tested, under 10 active; AID 588348;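 active = fitted half-maximal dose AC50 no more than ten times the top valid tested dose, with luminescence dropping as dose rises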
Large screens that a line does not name were inactive (follow-up assays come after a bar, where shown); ! = not confirmed by another sample. Many of the other results were omitted from the sample, so hits are more common in it than they were.

Cc1cccc(NC2=C/C(=N/S(=O)(=O)c3cccs3)c3ccccc3C2=O)c1	none (no result: GSK3beta inhib)
O=C(Cn1cc(COc2ccccc2C(F)(F)F)nn1)c1ccc(O)cc1	Dyrk1A ADPGlo 51 (no result: GSK3 alpha inh, GSK3beta inhib, STK33 kinase inh) | ADP-Glo artifact inactive
COc1cccc(-c2noc(N)c2C#N)c1	Dyrk1A ADPGlo 63 | ADP-Glo artifact inactive
CCc1ncc(/C=C2\C(=O)Nc3ccccc32)[nH]1	Dyrk1A ADPGlo 57, STK33 kinase inh 49 | ADP-Glo artifact inactive
O=C1NC(=S)S/C1=C/c1ccc(OC(=O)c2ccco2)cc1	Dyrk1A ADPGlo 71 | ADP-Glo artifact inactive
O=C(Nc1cccnc1)c1scc2c1OCCO2	Dyrk1A ADPGlo 52 | ADP-Glo artifact inactive
CCCCCCCCCCCCCCCC[N+](C)(C)CCN(Cc1ccc(OC)cc1)c1ncccn1	Dyrk1A ADPGlo 63, STK33 kinase inh 43 (no result: GSK3beta inhib) | ADP-Glo artifact inactive
CCc1ccccc1NC(=S)N(CCN1CCOCC1)Cc1ccccc1F	none (no result: Dyrk1A ADPGlo)
COc1cc(-c2cn(S(=O)(=O)c3cccc4nsnc34)nc2N)cc(OC)c1OC	Dyrk1A ADPGlo 83 | ADP-Glo artifact inactive
Cc1cc(=O)oc2cc(OCC(=O)N3CCC(O)CC3)c(Cl)cc12	none
COc1cc2ccc(=O)oc2c(O)c1OCC=C(C)C	none
N=c1oc2cc(O)ccc2cc1C(=O)Nc1ccc(F)cc1	Dyrk1A ADPGlo 53 | ADP-Glo artifact inactive
CCN1CCN(Cc2ccc(NC(=O)c3ccc(C)c(NC(=O)N4CCNC4=O)c3)cc2C(F)(F)F)CC1	Dyrk1A ADPGlo 54! | ADP-Glo artifact inactive
C[N+](C)(CCOc1ccccc1)Cc1ccccc1	Dyrk1A ADPGlo 69 (no result: GSK3 alpha inh, GSK3beta inhib, STK33 kinase inh) | ADP-Glo artifact inactive
Nc1c(N(CCC2=CCCCC2)C(=O)Cc2ccccc2F)c(=O)[nH]c(=O)n1Cc1ccccc1	none (no result: Dyrk1A ADPGlo, GSK3beta inhib)
CCOC(=O)Cn1ccc(-c2ccccc2)c(C#N)c1=O	none
CC1Cc2cc(/C=C3/SC(=S)NC3=O)ccc2O1 (centres undefined)	Dyrk1A ADPGlo 84 | ADP-Glo artifact inactive
Cc1cc(Nc2ccccc2)nc2cc(O)ccc12	Dyrk1A ADPGlo 74 | ADP-Glo artifact inactive
O=C1OCc2cccc3cccc1c23	Dyrk1A ADPGlo 51 | ADP-Glo artifact inactive
c1csc(CNc2ncnc3ccc(-c4ccc5c(c4)OCCO5)cc23)c1	Dyrk1A ADPGlo 72 (no result: GSK3beta inhib) | ADP-Glo artifact inactive
O=C(NCc1ccco1)c1sc2cc(Cl)ccc2c1Cl	none
Cc1ccc(CNc2ncnc3c2cnn3C2CCCCO2)cc1 (centres undefined)	none (no result: GSK3 alpha inh, GSK3beta inhib, STK33 kinase inh)
O=[N+]([O-])c1cc([N+](=O)[O-])c2oc(-c3ccccc3)c(Br)c2c1O	Dyrk1A ADPGlo 76 (no result: GSK3 alpha inh, STK33 kinase inh) | ADP-Glo artifact inactive
CC(/C=C1\SC(=Nc2cccnc2)NC1=O)=C\c1ccccc1	none (no result: Dyrk1A ADPGlo)
N=C1S/C(=C\c2ccc(O)cc2)C(=O)N1c1ccc(F)cc1	Dyrk1A ADPGlo 78 | ADP-Glo artifact inactive
CN(C)C(=O)c1ccc(NC(=O)COC(=O)Cn2cc(C(F)(F)F)ccc2=O)cc1	none (no result: GSK3beta inhib)
COc1ccc(NC(=O)CN(C)C(=O)c2ccc(-c3ccccc3Cl)o2)cc1	none
COc1ccc2c(c1)CCc1cnc(N)nc1-2	none (no result: Dyrk1A ADPGlo)
COc1ccc2[nH]c(C(=O)N/N=C/c3ccc(OC)c(O)c3)cc2c1	Dyrk1A ADPGlo 63 | ADP-Glo artifact inactive
COc1ccc(S(=O)(=O)N2CCC3(CC2)CC(=O)c2ccccc2O3)cc1C	none
COc1cc(/C=C2\Oc3cc(O)ccc3C2=O)ccc1O	Dyrk1A ADPGlo 93, GSK3 alpha inh 63 | ADP-Glo artifact inactive
Cc1cc(C)c(S(=O)(=O)/N=C2\C=C(NS(=O)(=O)c3ccccc3)C(=O)c3ccccc32)c(C)c1	none
COc1ccc2c(c1)CCc1cn3nc(C)cc3nc1-2	Dyrk1A ADPGlo 81 (no result: GSK3 alpha inh) | ADP-Glo artifact inactive
O=[N+]([O-])c1ccccc1-c1cc(-c2ccccc2O)n[nH]1	Dyrk1A ADPGlo 51 | ADP-Glo artifact inactive
O=C(NCc1ccco1)c1sc2ccccc2c1Cl	Dyrk1A ADPGlo 56 | ADP-Glo artifact inactive
CC(NC(=O)C(=O)N1CCOCC1)C(c1cccs1)N1CCN(c2ccccc2)CC1 (centres undefined)	none
O=C1OCCC1=Cc1ccccc1	none (no result: GSK3 alpha inh, GSK3beta inhib, STK33 kinase inh)
CC(=O)Nc1ccc(NC(=O)Nc2ccc3c(c2)N(C)C(=O)CS3)cc1	none (no result: GSK3 alpha inh, STK33 kinase inh)
Cc1ccc(S(=O)(=O)N2CCC(C(=O)Nc3ccccc3N3CCCC3)CC2)cc1C	none
